Measured values taken from ChEMBL document CHEMBL4622869, “Discovery and structure-activity relationships study of positive allosteric modulators of the M3 muscarinic acetylcholine receptor” (Bioorg Med Chem, 2020).

Tests used:
[1] = molecular target: Muscarinic acetylcholine receptor M3 (Homo sapiens) (UniProt P20309); test: Positive allosteric modulation of recombinant human muscarinic acetylcholine receptor M3 expressed in CHOK1 cells assessed as increase in carbachol-induced intracellular calcium flux at 10 uM preincubated for 5 mins followed by carbachol addition by Fluo4-AM dye based FLIPR assay relative to carbachol; assay type: functional, cell-based; conditions: CHO-K1
Chain of Muscarinic acetylcholine receptor M3 (Homo sapiens) (P20309 whole entry, looked up): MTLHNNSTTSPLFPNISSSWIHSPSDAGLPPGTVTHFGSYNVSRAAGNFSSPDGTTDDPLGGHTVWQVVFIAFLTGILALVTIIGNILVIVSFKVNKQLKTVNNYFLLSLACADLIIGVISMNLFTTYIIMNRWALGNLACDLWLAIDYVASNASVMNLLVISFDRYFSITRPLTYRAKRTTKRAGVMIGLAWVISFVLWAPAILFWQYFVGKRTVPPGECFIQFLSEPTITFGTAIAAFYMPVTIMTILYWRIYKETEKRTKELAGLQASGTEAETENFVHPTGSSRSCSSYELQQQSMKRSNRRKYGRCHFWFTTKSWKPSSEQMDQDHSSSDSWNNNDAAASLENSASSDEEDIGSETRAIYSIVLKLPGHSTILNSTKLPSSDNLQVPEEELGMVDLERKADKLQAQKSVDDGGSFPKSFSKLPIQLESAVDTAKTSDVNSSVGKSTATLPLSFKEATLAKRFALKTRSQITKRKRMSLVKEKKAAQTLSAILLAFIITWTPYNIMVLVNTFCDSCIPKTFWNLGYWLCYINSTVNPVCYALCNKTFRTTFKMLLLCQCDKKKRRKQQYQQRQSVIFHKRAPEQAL
Method in brief: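 CHO-K1 cells stably expressing human or rat M1–M5; M2 and M4 lines also co-express human Gα16. Cells loaded with 3.1 μM Fluo-4 AM in HBSS/20 mM HEPES pH 7.5/BSA/2.5 mM probenecid for ~2 h at room temperature. Test substance at 10 μM final, then carbachol (0.0024 nM–100 μM) ~5 min later; Ca2+ read by FLIPR Tetra. Fold shift = carbachol EC50 without / with test substance, from logistic fits.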

Thrombopoietin receptor = molecular target: T1, Thrombopoietin receptor (Homo sapiens, UniProt P40238); test: Agonist activity at recombinant human c-Mpl receptor transfected in BA/F3 cells assessed as increase in cell proliferation by cell counting analysis; assay type: cell-based; conditions: baf3
T1 sequence (P40238 whole entry): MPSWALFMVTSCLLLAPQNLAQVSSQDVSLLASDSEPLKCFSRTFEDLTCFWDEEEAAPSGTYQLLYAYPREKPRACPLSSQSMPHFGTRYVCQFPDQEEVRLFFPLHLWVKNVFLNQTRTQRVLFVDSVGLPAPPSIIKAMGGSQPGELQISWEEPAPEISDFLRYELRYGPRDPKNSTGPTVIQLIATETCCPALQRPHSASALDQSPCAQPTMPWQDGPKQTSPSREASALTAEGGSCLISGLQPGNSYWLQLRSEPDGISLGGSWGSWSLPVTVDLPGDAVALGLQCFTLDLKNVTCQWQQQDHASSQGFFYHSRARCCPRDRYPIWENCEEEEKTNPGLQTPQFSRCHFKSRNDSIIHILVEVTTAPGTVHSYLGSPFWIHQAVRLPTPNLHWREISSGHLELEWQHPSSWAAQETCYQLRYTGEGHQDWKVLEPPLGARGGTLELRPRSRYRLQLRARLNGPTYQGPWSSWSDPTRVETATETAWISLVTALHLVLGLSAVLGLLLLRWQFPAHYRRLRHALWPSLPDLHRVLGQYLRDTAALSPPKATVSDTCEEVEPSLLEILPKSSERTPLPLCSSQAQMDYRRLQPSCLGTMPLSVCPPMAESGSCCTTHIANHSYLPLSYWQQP
Method in brief: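 Ba/F3 cells stably transfected with human c-Mpl by electroporation with blasticidin selection. 1×10^4 cells/well in RPMI-1640 with 10% FBS, with test substance (100 nM to 10 μM final), overnight at 37°C in 5% CO2. Cell Counting Kit added for about 5 h, then A450 read. Scale: untreated wells 0%, reference c-Mpl agonist at 1 μM 100%. EC30 from logistic regression.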

Row | SMILES | fold change (FC) [1] | EC30 (Thrombopoietin receptor) [µM]
1 | COc1ccc(-c2nc(NC(=O)c3ccc(O)cc3)sc2CN2CCCC(C)(C)C2)cc1C(F)(F)F | 8.9 | 
2 | C[C@@H]1CCCN1Cc1sc(NC(=O)c2cnc(N3CCC(C(=O)O)CC3)nc2)nc1-c1cc(Cl)cs1 | 65 | 
3 | C[C@@H]1CCCN1Cc1sc(NC(=O)c2cnc(N3CCC(C(=O)O)CC3)c(F)c2)nc1-c1cc(Cl)cs1.Cl.Cl | 132 | 0.0032
4 | C[C@@H]1CCCN1Cc1sc(NC(=O)c2cnc(N3CCC(C(=O)O)CC3)cn2)nc1-c1cc(Cl)cs1.Cl.Cl | 186 | 0.35
5 | COc1ccc(-c2nc(NC(=O)c3cnc(C(=O)O)cn3)sc2CN2CCCC(C)(C)C2)cc1C(F)(F)F | 39 | 
6 | COc1ccc(-c2nc(NC(=O)c3cnc(NCC(=O)O)cn3)sc2CN2CCCC(C)(C)C2)cc1C(F)(F)F | 162 | 
7 | COc1ccc(-c2nc(NC(=O)c3cnc(N4CCC(C(=O)O)CC4)cn3)sc2CN2CCCC[C@H]2C)cc1C(F)(F)F.Cl.Cl | 94 | > 10
8 | C[C@@H]1CCCN1Cc1sc(NC(=O)c2cnc(N3CCC(C(=O)O)CC3)cn2)nc1-c1ccc(Cl)c(C(F)(F)F)c1.Cl.Cl | 118 | 1.72
9 | C[C@@H]1CCCN1Cc1sc(NC(=O)C2CCN(c3ccc(C(=O)O)cn3)CC2)nc1-c1cc(Cl)cs1 (racemic) | 2.8 | 
10 | COc1ccc(-c2nc(NC(=O)c3cnc(N4CCC(C(=O)O)CC4)cn3)sc2CN2CCCC(C)(C)C2)cc1C(F)(F)F.Cl.Cl | 238 | > 10
11 | C[C@@H]1CCCN1Cc1sc(NC(=O)c2cnc(N3CCC(C(=O)O)CC3)cn2)nc1-c1cc(Cl)cc(C(F)(F)F)c1.Cl.Cl | 168 | 0.15
12 | COc1ccc(-c2nc(NC(=O)c3cnc(N(C)CC(=O)O)cn3)sc2CN2CCCC(C)(C)C2)cc1C(F)(F)F | 137 | 
13 | COc1ccc(-c2nc(NC(=O)c3ccc(OCC(=O)O)cc3)sc2CN2CCCC(C)(C)C2)cc1C(F)(F)F | 204 | 
14 | COCCN(Cc1sc(NC(=O)c2cnc(N3CCC(C(=O)O)CC3)cn2)nc1-c1ccc(OC)c(C(F)(F)F)c1)CC(C)C.Cl.Cl | 84 | > 10
15 | COc1ccc(-c2nc(NC(=O)c3cnc(N4CCC(C(=O)O)CC4)cn3)sc2CN2CCC[C@@H]2C)cc1C(F)(F)F.Cl.Cl | 25 | > 10
16 | COc1ccc(-c2nc(NC(=O)c3cnc(OCC(=O)O)cn3)sc2CN2CCCC(C)(C)C2)cc1C(F)(F)F | 175 | 
17 | COc1ccc(-c2nc(NC(=O)c3cnc(N4CCC(C(=O)O)CC4)cn3)sc2CN2CCC[C@H]2C)cc1C(F)(F)F.Cl.Cl | 73 | > 10
18 | CCC[C@@H]1CCCN1Cc1sc(NC(=O)c2cnc(N3CCC(C(=O)O)CC3)cn2)nc1-c1ccc(OC)c(C(F)(F)F)c1.Cl.Cl | 128 | > 10
19 | COC[C@@H]1CCCN1Cc1sc(NC(=O)c2cnc(N3CCC(C(=O)O)CC3)cn2)nc1-c1ccc(OC)c(C(F)(F)F)c1.Cl.Cl | 72 | > 10
